Measurements gathered from unrelated publications.
Compare with care: the assays were run in different laboratories.
Target: G protein-coupled receptor kinase 6 (GRK6, Homo sapiens, UniProt P43250)

Structure (SMILES)	assay	conditions	measurement	result
CCN(CC)CCNC(=O)c1c(C)[nH]c(/C=C2\C(=O)Nc3ccc(F)cc32)c1C	enzyme activity, inhibitor	0.3 µM	inhibition	31%
CCN(CC)c1ccc(C2=NNC(=O)CC2C)cc1[N+](=O)[O-] (stereo not shown)	enzyme activity, inhibitor	10 µM	remaining activity	105%
Cc1ccc(Nc2nccc(N(C)c3ccc4c(C)n(C)nc4c3)n2)cc1S(N)(=O)=O	enzyme activity, inhibitor	0.3 µM	inhibition	11%
O=C1Nc2ccc(Cl)cc2C1=Cc1cc(Cl)c(O)c(Cl)c1	cell-free assay	0.5 µM	remaining signal	89.6%
CC(C)(C)c1nc(-c2cccc(NS(=O)(=O)c3c(F)cccc3F)c2F)c(-c2ccnc(N)n2)s1	enzyme activity, inhibitor, radiometric	1 µM	remaining activity	79%
COc1cc2ncnc(Nc3ccc(Oc4ccccc4)c(C)c3C)c2cc1OC	enzyme activity, inhibitor	1 µM	inhibition	-2%
CNC(=O)c1cc(Oc2ccc(NC(=O)Nc3ccc(Cl)c(C(F)(F)F)c3)cc2)ccn1	enzyme activity, inhibitor	10 µM	inhibition	1%
CCCS(=O)(=O)Nc1ccc(F)c(C(=O)c2c[nH]c3ncc(-c4ccc(Cl)cc4)cc23)c1F	enzyme activity, inhibitor	1 µM	inhibition	< 10%
Cc1sc(C(=O)NC2COC2)cc1-n1cc(NC(=O)Nc2c(F)cccc2Cl)cn1	enzyme activity, inhibitor	10 µM	remaining activity	91.5%
Cc1ccc(NC(=O)c2ccc(C)c(C(F)(F)F)c2)cc1C#Cc1nn(C2CCC(O)CC2)c2ncnc(N)c12 (stereo not shown)	cell-free assay	10 µM	remaining signal	100%
N#CCCc1ccc2c(c1)-c1[nH]c3ccc([N+](=O)[O-])cc3c1CC(=O)N2	cell-free assay	0.5 µM	remaining signal	91.5%
CCCOc1ccc(OC)c(F)c1C(=O)c1ccc(C(=O)N[C@@H]2CNC[C@H]2NC(=O)c2ccc3[nH]ncc3c2)cc1	enzyme activity, inhibitor	10 µM	remaining activity	104%
CC(C)(O)[C@H]1CC[C@H](Nc2ccc3ncc(-c4cccc(C(F)(F)F)c4)n3n2)CC1	enzyme activity, inhibitor	1 µM	remaining activity	90.6%
